The record followed here is ChEMBL document CHEMBL1154135, “Macaflavanones A-G, prenylated flavanones from the leaves of Macaranga tanarius” (J Nat Prod, 2008).

For one test, the system named is A549. Briefly: Cytotoxicity against human A549 cells after 72 hrs by MTT assay. The test is classed as functional, cell-based. The settings on record: for IC50: A549, 72 h. The gist of the method: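 A549 cells exposed 72 h to samples added in 10% DMSO after a 24 h pre-culture at 37 °C, 5% CO2. MTT (0.5 mg/mL) in DMEM for 1.5 h, formazan dissolved in DMSO, absorbance at 540 nm minus 620 nm. % inhibition relative to untreated control gives IC50; etoposide positive control; means with SD from triplicate experiments.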
In general terms: Tetrazolium dyes change colour on reduction, which living cells bring about.

A further test relates to KB. Briefly: Cytotoxicity against human KB cells after 72 hrs by MTT assay. The test is classed as functional, cell-based. The gist of the method:
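KB cells seeded at 3 × 10^3 cells/well in DMEM with 10% FBS, amphotericin B (0.5 µg/ml) and kanamycin sulfate (100 µg/mL), 37 °C, 5% CO2. After 24 h, samples in 10% DMSO added; incubated 72 h. MTT (0.5 mg/mL) added for 1.5 h, formazan dissolved in DMSO, absorbance at 540 nm minus 620 nm. % inhibition vs control; etoposide positive control; means with SD, triplicate.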

Activity calls are given as the source filed them. No cut-off for these calls is given here.

A word on the IC50: it is the concentration that gives 50% inhibition. With `COc1cc([C@@H]2c3cc4c(cc3[C@@H](O[C@@H]3O[C@@H]5CO[C@@H](C)O[C@H]5[C@H](O)[C@H]3O)[C@H]3COC(=O)[C@H]23)OCO4)cc(OC)c1O` [ETOPOSIDE], the IC50 worked out at 8.37 µM in the test with A549 and 1.25 µM in the test on KB.
For `CC(C)=C/C=C/[C@@]1(C)CCc2c([C@@H]3CC(=O)c4c(cc(O)c(CC=C(C)C)c4O)O3)ccc(O)c2O1`, the outcome in the test on A549 and in the test with KB was inactive.
For `CC(C)=CCC[C@]1(C)CCc2c([C@@H]3CC(=O)c4c(cc(O)c(CC=C(C)C)c4O)O3)ccc(O)c2O1` [MACAFLAVANONE G], the results for the IC50 in the test with A549 and in the test on KB were 13.4 µM and 12.3 µM, respectively.
Turning to `CC(C)=CCC[C@@]1(C)CCc2c([C@@H]3CC(=O)c4c(cc(O)c(CC=C(C)C)c4O)O3)ccc(O)c2O1`, the result in the test with A549 and with KB was inactive.
For the molecule `CC(C)=CCC/C(C)=C/Cc1c([C@@H]2CC(=O)c3c(cc4c(c3O)C=CC(C)(C)O4)O2)ccc(O)c1O`, the outcome in the test with A549 and in the test with KB was inactive.
For the molecule `CC(C)=CCC/C(C)=C/Cc1c([C@@H]2CC(=O)c3c(cc4c(c3O)CCC(C)(C)O4)O2)ccc(O)c1O`, the outcome in the test on A549 and in the test with KB was inactive.
For the molecule `CC(C)=C/C=C/[C@]1(C)CCc2c([C@@H]3CC(=O)c4c(cc(O)c(CC=C(C)C)c4O)O3)ccc(O)c2O1`, the result with A549 and in the test with KB was inactive.
For `CC(C)=CCC[C@@]1(C)C=Cc2c([C@@H]3CC(=O)c4c(cc(O)c(CC=C(C)C)c4O)O3)ccc(O)c2O1`, the outcome in the test with A549 and in the test with KB was inactive.
